Laboratory results: ChEMBL document CHEMBL1671789, “Evaluation of quinazoline analogues as glucocerebrosidase inhibitors with chaperone activity” (J Med Chem, 2011)
Substitutions are numbered along the chain they refer to. Calls of active or inactive are those of the source.

Columns and labels:
[1] = target: T1, Lysosomal acid glucosylceramidase (Homo sapiens) (UniProt P04062)
T1 sequence (whole entry): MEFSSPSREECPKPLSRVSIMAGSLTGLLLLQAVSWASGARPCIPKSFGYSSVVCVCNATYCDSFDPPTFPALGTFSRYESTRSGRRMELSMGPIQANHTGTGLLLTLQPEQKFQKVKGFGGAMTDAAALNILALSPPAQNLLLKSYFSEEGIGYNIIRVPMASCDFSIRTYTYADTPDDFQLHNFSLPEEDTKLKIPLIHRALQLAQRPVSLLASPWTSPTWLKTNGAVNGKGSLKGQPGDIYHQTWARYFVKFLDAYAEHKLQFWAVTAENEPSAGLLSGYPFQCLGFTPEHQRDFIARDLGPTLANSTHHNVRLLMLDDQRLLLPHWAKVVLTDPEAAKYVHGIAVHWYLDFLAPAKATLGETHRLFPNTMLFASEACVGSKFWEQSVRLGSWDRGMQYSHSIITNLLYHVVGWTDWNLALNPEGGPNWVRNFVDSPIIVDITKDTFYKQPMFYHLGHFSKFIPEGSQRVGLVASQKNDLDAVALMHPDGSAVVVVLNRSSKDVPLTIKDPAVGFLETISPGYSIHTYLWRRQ

[2] = Inhibition of alpha-galactosidase
[3] = target: T1, Lysosomal acid glucosylceramidase (Homo sapiens); assay: Binding affinity to recombinant Gcase assessed as change in melting temperature at 400 uM by fluorescence thermal shift technique
Procedure, shortened: (§1)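 Differential scanning fluorometry on recombinant wild-type GC at 2 μM final with SYPRO Orange, in 150 mM phosphate/citrate pH 4.8. 12-point DMSO dilution series, final 0.1–600 μM, 2% DMSO final; DMSO-only control. Heated 20 to 95 °C at 0.1 °C/s. Fluorescence read at 490 nm excitation, 575 nm emission. Tm derived from melt curves; shift is relative to the protein-only control.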

[4] = target: T1, Lysosomal acid glucosylceramidase (Homo sapiens); remark: listed apart in the source
[5] = target: T1, Lysosomal acid glucosylceramidase (Homo sapiens); remark: listed apart in the source
[6] = target: T1, Lysosomal acid glucosylceramidase (Homo sapiens); remark: listed apart in the source
[7] = target: T1, Lysosomal acid glucosylceramidase (Homo sapiens); assay: Increase of GCase trafficking to lysosomes in human fibroblast cells assessed as colocalization of Gcase with Lamp2 at 10 uM after 5 days by immunofluorescence method; assay type: cell-based
Procedure, shortened: (§2)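 Primary dermal fibroblasts from N370S/N370S Gaucher patients and a control, in chamber slides. Compounds given for five days, range 1 nM to 25 μM. Cells fixed in 3% paraformaldehyde and permeabilized with 0.1% Triton-X. Stained with rabbit anti-GCase R386 (1:500) and mouse anti-LAMP1 or LAMP-2 (1:100), then Alexa-conjugated secondaries and DAPI. Imaged by confocal microscopy for GC/LAMP2 colocalization.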

[8] = test system: T2, Lysosomal acid glucosylceramidase (Homo sapiens), P04062 [N409S]; assay: Increase of GCase N370S mutant trafficking to lysosomes in human fibroblast cells assessed as colocalization of Gcase with Lamp2 at 10 uM after 5 days by immunofluorescence method; assay type: cell-based
T2 sequence (whole entry): T1 sequence (whole entry) with N409S
Procedure, shortened: as §2

[9] = target: T1, Lysosomal acid glucosylceramidase (Homo sapiens); remark: listed apart in the source
[10] = target: T1, Lysosomal acid glucosylceramidase (Homo sapiens); remark: listed apart in the source
[11] = target: T1, Lysosomal acid glucosylceramidase (Homo sapiens); assay: Binding affinity to recombinant Gcase assessed as change in melting temperature at 300 uM by fluorescence thermal shift technique
Procedure, shortened: as §1

[12] = Inhibition of alpha-glucosidase
[13] = target: T1, Lysosomal acid glucosylceramidase (Homo sapiens); remark: listed apart in the source
[14] = test system: T2, Lysosomal acid glucosylceramidase (Homo sapiens), P04062 [N409S]; assay: Activity at recombinant Gcase N370S mutant in human spleen homogenates assessed as hydrolysis of 4-MU-beta-D-glucose at 50 uM; assay type: tissue-based
Procedure, shortened: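 Enzyme source: human spleen homogenate, 27 μg/well, in 50 mM citric acid/K2PO4 buffer pH 5 with 0.01% Tween20. Compound pin-transferred and preincubated 5 min at room temperature. Substrate 4MU-β-glc at 1 mM final, 45 min at 37 °C. Stopped with 1 M NaOH/1 M glycine pH 10. Fluorescence read at 365 nm excitation, 440 nm emission.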

[15] = target: T1, Lysosomal acid glucosylceramidase (Homo sapiens); assay: Binding affinity to recombinant Gcase assessed as change in melting temperature at 500 uM by fluorescence thermal shift technique
Procedure, shortened: as §1

[16] = target: T1, Lysosomal acid glucosylceramidase (Homo sapiens); assay: Binding affinity to recombinant Gcase assessed as change in melting temperature at 600 uM by fluorescence thermal shift technique
Procedure, shortened: as §1

[17] = test system: T2, Lysosomal acid glucosylceramidase (Homo sapiens), P04062 [N409S]; assay: Increase of GCase N370S mutant trafficking to lysosomes in human fibroblast cells assessed as colocalization of Gcase with Lamp2 at 5 uM after 5 days by immunofluorescence method; assay type: cell-based
Procedure, shortened: as §2

[18] = target: T1, Lysosomal acid glucosylceramidase (Homo sapiens); assay: Increase of GCase trafficking to lysosomes in human fibroblast cells assessed as colocalization of Gcase with Lamp2 at 5 uM after 5 days by immunofluorescence method; assay type: cell-based
Procedure, shortened: as §2

Compound | Activity [2] | Activity [12] | Activity [14] | other results
O=S(=O)(c1ccc2ccccc2c1)N1CCN(c2nc(-c3cccs3)nc3ccccc23)CC1 | inactive | inactive | – | ΔTm [1]: 14.5 °C; ΔTm [3]: 19.9 °C; ΔTm [4]: 4.35 °C; ΔTm [5]: 17.3 °C; ΔTm [6]: 10.8 °C; Activity [7]: Active; Activity [8]: Active; ΔTm [9]: -0.19 °C; ΔTm [10]: 1.6 °C; ΔTm [11]: 19.8 °C; ΔTm [13]: -1.33 °C
Cc1ccc(-c2nc(N3CCN(S(=O)(=O)c4ccc(F)cc4)CC3)c3ccc(Cl)cc3n2)cc1 | inactive | inactive | inactive | –
OC[C@H]1CNC[C@@H](O)[C@@H]1O | inactive | inactive | – | ΔTm [1]: 7.94 °C; ΔTm [3]: 9.56 °C; ΔTm [4]: 5.5 °C; ΔTm [15]: 8.75 °C; ΔTm [5]: 8.25 °C; ΔTm [6]: 6.72 °C; Activity [7]: Active; Activity [8]: Active; ΔTm [9]: 1.16 °C; ΔTm [11]: 8.98 °C; ΔTm [13]: 0.4 °C
Cc1ccc(S(=O)(=O)N2CCN(c3nc(-c4cncnc4)nc4ccccc34)CC2)cc1 | inactive | inactive | inactive | –
O=S(=O)(c1ccc2c(c1)OCCO2)N1CCN(c2nc(-c3cccs3)nc3ccccc23)CC1 | inactive | inactive | – | ΔTm [16]: 24.3 °C; ΔTm [1]: 19.3 °C; ΔTm [3]: 22.8 °C; ΔTm [4]: 11.7 °C; ΔTm [15]: 23.4 °C; Activity [17]: Active; ΔTm [5]: 20.7 °C; ΔTm [6]: 13.3 °C; ΔTm [9]: 0.24 °C; Activity [18]: Active; ΔTm [10]: 5.39 °C; ΔTm [11]: 22.8 °C; ΔTm [13]: 0.37 °C
O=S(=O)(c1ccc(C(F)(F)F)cc1)N1CCN(c2nc(-c3cccs3)nc3cc(Cl)ccc23)CC1 | inactive | inactive | inactive | –
O=S(=O)(c1ccc(F)cc1)N1CCN(c2nc(-c3cccs3)nc3cc(Cl)ccc23)CC1 | inactive | inactive | inactive | –
Cc1ccc(S(=O)(=O)N2CCN(c3nc(C(N)=O)nc4ccccc34)CC2)cc1 | inactive | inactive | inactive | –
COc1ccccc1S(=O)(=O)N1CCN(c2nc(-c3cccs3)nc3ccccc23)CC1 | inactive | inactive | – | ΔTm [1]: 3.97 °C; ΔTm [3]: 8.09 °C; ΔTm [4]: -0.01 °C; ΔTm [15]: 7.69 °C; Activity [17]: Active; ΔTm [5]: 6.86 °C; ΔTm [6]: -0.76 °C; ΔTm [9]: 0.55 °C; Activity [18]: Active; ΔTm [11]: 7.48 °C; ΔTm [13]: 0.6 °C
Cc1ccc(S(=O)(=O)N2CCN(c3nc(-c4ncccn4)nc4ccccc34)CC2)cc1 | inactive | inactive | inactive | –
O=S(=O)(c1ccc(F)cc1)N1CCN(c2nc(-c3ccc(F)cc3)nc3cc(Cl)ccc23)CC1 | inactive | inactive | inactive | –

Continued, in another order:

Activity [2] | Activity [12] | Activity [14] | Compound | other results
inactive | inactive | inactive | O=S(=O)(c1ccc(F)cc1)N1CCN(c2nc(-c3cccc(Br)c3)nc3ccccc23)CC1 | –
inactive | inactive | inactive | Cc1ccc(S(=O)(=O)N2CCN(c3nc(-c4ccc(F)cc4)nc4cc(Cl)ccc34)CC2)cc1 | –
inactive | inactive | – | Cc1ccc(S(=O)(=O)N2CCN(c3nc(-c4cccs4)nc4ccccc34)CC2)cc1 | ΔTm [1]: 9.89 °C; ΔTm [4]: 0.84 °C; ΔTm [5]: 11 °C; ΔTm [6]: 5.18 °C; ΔTm [9]: -0.09 °C; ΔTm [10]: -1.4 °C; ΔTm [13]: 0.03 °C
inactive | inactive | inactive | Cc1ccc(S(=O)(=O)N2CCN(c3nc(-c4cccs4)cc4ccccc34)CC2)cc1 | –
inactive | inactive | inactive | CCN1CCN(c2nc(-c3cccs3)nc3ccccc23)CC1 | –
inactive | inactive | inactive | CCCN1CCN(c2nc(-c3cccs3)nc3ccccc23)CC1 | –
inactive | inactive | inactive | Cc1ccc(S(=O)(=O)N2CCC(c3nc(-c4cccs4)nc4ccccc34)CC2)cc1 | –
inactive | inactive | inactive | O=S(=O)(c1ccc(Cl)cc1)N1CCN(c2nc(-c3ccc(F)cc3)nc3cc(Cl)ccc23)CC1 | –
inactive | inactive | inactive | O=S(=O)(c1ccccc1)N1CCN(c2nccc(-c3cccs3)n2)CC1 | –
inactive | inactive | inactive | O=S(=O)(c1ccccc1)N1CCN(c2nc(-c3ccc(F)cc3)nc3cc(Cl)ccc23)CC1 | –
